Calls of active or inactive are those of the source. The calls are words filed in the database; no cut-off is given here. Numbered stars: 1 amine (or outer) side, 2 acyl side, 3 side chain; on linkers, the order of the positions; unused ones are H or OH. Bridge positions count the residues as written; N and C are the ends. Square brackets hold non-standard residues; d marks the D form. Peptide text beside a SMILES is read from it. AMPB(E) = O=C(c1ccc(/N=N/c2ccc(CN[*:1])cc2)cc1)[*:2]; X3 = O=C(c1ccccc1/N=N\c1ccccc1C(=O)[*:2])[*:1]; X4 = O=C(c1ccccc1/N=N/c1ccccc1C(=O)[*:2])[*:1]; Dap = NC[C@H](N)C(=O)O
What was measured:
Format in all cases: functional, cell-based
[1] = molecular target: Vasopressin V1a receptor (Homo sapiens) (UniProt P37288); experiment: Antagonist activity at human V1a receptor transfected in HEK293 cells at 10 uM relative to control; conditions: filed as antagonist
Summary of the method: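 V1aR-expressing HEK293 cells received VP (1 nM final) premixed with test compound (10 or 100 μM), incubated for 1 h at 37 °C. IP1 accumulation was measured by HTRF (665/615 nm) and normalized to basal (0%) and maximal VP (100%). […] At least three independent experiments were run, each in triplicate.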

HEK293 = experiment: Induction of C-terminal GFP-tagged V1b receptor internalization in HEK293 cells at 1 nM incubated for 60 mins by fluorescence microscopy analysis; conditions: Homo sapiens
Summary of the method: (§1)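 HEK293 cells stably expressing human V1bR with C-terminal GFP were plated overnight on poly-D-lysine coverslips and serum-starved for one day. Ligands in serum-free medium were applied for 60 min; the Z-form was diode-activated at 340 nm. Cells were fixed in 4% PFA, immunostained (anti-GFP, anti-pCREB, Hoechst) and imaged confocally. pCREB signal was normalized to medium-only controls; internalization was scored from GFP location.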

[2] = molecular target: T1, Vasopressin V1b receptor (Homo sapiens) (UniProt P47901); experiment: Activation of human C-terminal GFP-tagged V1b receptor in HEK293 cells assessed as CREB phosphorylation at 1 nM incubated for 60 mins by immunostaining analysis; summary of the method: as §1
T1 sequence (whole entry): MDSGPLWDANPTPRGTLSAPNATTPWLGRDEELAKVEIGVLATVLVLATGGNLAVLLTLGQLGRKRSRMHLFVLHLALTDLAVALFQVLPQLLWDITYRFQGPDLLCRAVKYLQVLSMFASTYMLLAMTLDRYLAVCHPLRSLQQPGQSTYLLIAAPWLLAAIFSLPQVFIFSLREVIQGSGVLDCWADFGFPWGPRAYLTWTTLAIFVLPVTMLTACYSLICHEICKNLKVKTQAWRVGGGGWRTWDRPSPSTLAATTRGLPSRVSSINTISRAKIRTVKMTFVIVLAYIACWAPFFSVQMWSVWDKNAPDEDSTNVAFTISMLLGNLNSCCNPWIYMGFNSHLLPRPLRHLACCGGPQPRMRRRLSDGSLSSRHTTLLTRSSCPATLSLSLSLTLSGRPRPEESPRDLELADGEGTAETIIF

[3] = molecular target: Vasopressin V1a receptor (Homo sapiens) (UniProt P37288); experiment: Agonist activity at human V1a receptor transfected in HEK293 cells upto 10 uM incubated for 1 hr by IP-one HTRF assay
Summary of the method: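 Stable HEK293 lines expressing hOTR, hV1aR or hV1bR (10,000 cells/well, 48 h) were preincubated in stimulation buffer for 15 min, then given ligand for 1 h at 37 °C. Z-forms were pre-irradiated at 340 nm for 1 min.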

Sequence of Vasopressin V1a receptor (Homo sapiens) (P37288 whole entry, looked up): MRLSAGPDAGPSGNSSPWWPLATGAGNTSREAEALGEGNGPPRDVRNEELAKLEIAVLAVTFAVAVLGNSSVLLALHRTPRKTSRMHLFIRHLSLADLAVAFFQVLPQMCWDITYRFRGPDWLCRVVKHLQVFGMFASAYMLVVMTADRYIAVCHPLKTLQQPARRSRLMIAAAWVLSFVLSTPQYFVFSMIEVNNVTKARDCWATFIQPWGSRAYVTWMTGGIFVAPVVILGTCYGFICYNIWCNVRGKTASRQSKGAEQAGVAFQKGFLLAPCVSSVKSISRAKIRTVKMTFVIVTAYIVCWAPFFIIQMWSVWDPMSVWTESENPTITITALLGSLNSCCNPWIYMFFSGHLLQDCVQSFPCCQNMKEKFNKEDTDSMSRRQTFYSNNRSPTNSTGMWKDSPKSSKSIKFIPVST

| SMILES | Activity [1] | Activity (HEK293) | Activity [3] | other results |
| --- | --- | --- | --- | --- |
| NC(=O)CC[C@@H]1NC(=O)[C@H](Cc2ccc(/N=N\c3ccccc3)cc2)NC(=O)[C@H](Cc2ccc(O)cc2)NC(=O)[C@@H](N)CSSC[C@@H](C(=O)N2CCC[C@H]2C(=O)N[C@@H](CCCN=C(N)N)C(=O)NCC(N)=O)NC(=O)[C@H](CC(N)=O)NC1=O |  | Active |  |  |
| NC(=O)CC[C@@H]1NC(=O)[C@H](Cc2ccc(/N=N/c3ccccc3)cc2)NC(=O)[C@H](Cc2ccc(O)cc2)NC(=O)[C@@H](N)CSSC[C@@H](C(=O)N2CCC[C@H]2C(=O)N[C@@H](CCCN=C(N)N)C(=O)NCC(N)=O)NC(=O)[C@H](CC(N)=O)NC1=O |  | inactive |  | Activity [2]: inactive |
| NC(=O)CC[C@@H]1NC(=O)[C@H](Cc2ccccc2)NC(=O)[C@H](Cc2ccc(O)cc2)NC(=O)[C@@H](N)CSSC[C@@H](C(=O)NCc2ccc(/N=N/c3ccc(C(=O)N[C@@H](CCCN=C(N)N)C(=O)NCC(N)=O)cc3)cc2)NC(=O)[C@H](CC(N)=O)NC1=O (H-CYFQNC[AMPB(E)]RG-NH2; disulfide 1-6) |  |  | inactive |  |
| NC(=O)CC[C@@H]1NC(=O)[C@H](Cc2ccccc2)NC(=O)[C@H](Cc2ccc(O)cc2)NC(=O)[C@@H](N)CSSC[C@@H](C(=O)NCc2ccc(/N=N/c3ccc(C(=O)NCC(N)=O)cc3)cc2)NC(=O)[C@H](CC(N)=O)NC1=O (H-CYFQNC[AMPB(E)]G-NH2; disulfide 1-6) |  |  | inactive |  |

Second part, led by results:

| Activity [1] | SMILES | Activity (HEK293) | Activity [3] | other results |
| --- | --- | --- | --- | --- |
| Active | NC(=O)CC[C@@H]1NC(=O)[C@H](Cc2ccccc2)NC(=O)[C@H](Cc2ccc(O)cc2)NC(=O)c2ccccc2/N=N/c2ccccc2C(=O)NC[C@@H](C(=O)N2CCC[C@H]2C(=O)N[C@@H](CCCN=C(N)N)C(=O)NCC(N)=O)NC(=O)[C@H](CC(N)=O)NC1=O (YFQN[Dap]PRG-NH2; linker N-5 via X4) |  |  |  |
| Active | NC(=O)CC[C@@H]1NC(=O)[C@H](Cc2ccccc2)NC(=O)[C@H](Cc2ccc(O)cc2)NC(=O)c2ccccc2/N=N\c2ccccc2C(=O)NC[C@@H](C(=O)N2CCC[C@H]2C(=O)N[C@@H](CCCN=C(N)N)C(=O)NCC(N)=O)NC(=O)[C@H](CC(N)=O)NC1=O (YFQN[Dap]PRG-NH2; linker N-5 via X3) |  |  |  |

Source: ChEMBL document CHEMBL5370638
